This is an account of results in ChEMBL document CHEMBL1772977, “Synthesis and biological evaluation of novel 4-benzylpiperazine ligands for sigma-1 receptor imaging” (Bioorg Med Chem, 2011).

In general, Ki refers to a measure of affinity in units of concentration, obtained from inhibition or displacement. Read a low Ki as a stronger hold on the target.

The target in assay [1] is Sigma non-opioid intracellular receptor 1 (Rattus norvegicus, UniProt Q9R0C9). Kind of assay: Displacement of (+)-[3H]pentazocine from sigma 1 receptor in rat brain membranes by competitive binding assay. The format is cell membranes. A digest of the protocol:
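Sigma-1 competition binding used rat brain membranes as receptor material with (+)-[3H]pentazocine as radioligand. Ki was derived by Cheng–Prusoff from at least three independent experiments, each in triplicate, and is reported as mean ± SD.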

The nature of assay [2]: Displacement of [3H]ditolylguanidine from sigma 2 receptor in rat liver membrane by competitive binding assay. It is filed as cell membranes. A digest of the protocol:
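Sigma-2 competition binding used rat liver membranes with [3H]ditolylguanidine as radioligand. 10 µM dextrallorphan was present to mask sigma-1 sites. Ki was derived by Cheng–Prusoff from at least three independent experiments, each in triplicate, and is reported as mean ± SD.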
A general note: In a radioligand displacement assay an active substance lowers the binding of a labelled ligand.

Sigma non-opioid intracellular receptor 1, sequence (Q9R0C9 whole entry): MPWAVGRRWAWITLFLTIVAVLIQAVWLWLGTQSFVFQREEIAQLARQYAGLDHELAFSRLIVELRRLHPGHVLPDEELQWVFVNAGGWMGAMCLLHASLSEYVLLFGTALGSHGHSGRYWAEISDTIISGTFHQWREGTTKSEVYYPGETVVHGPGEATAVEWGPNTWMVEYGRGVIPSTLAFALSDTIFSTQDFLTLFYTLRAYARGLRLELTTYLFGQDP

On to `O=[N+]([O-])c1ccc(CN2CCN(Cc3ccc4c(c3)OCO4)CC2)cc1`, for which the Ki in assay [1] came to 0.43 nM; in assay [2] it was 40.5 nM.

Consider `Cc1ccc(CN2CCN(Cc3ccc4c(c3)OCO4)CC2)cc1`, for which the Ki is 0.91 nM in assay [1] and 49.8 nM in assay [2].
